# From ChEMBL document CHEMBL4480406, “Discovery of an SSTR2-Targeting Maytansinoid Conjugate (PEN-221) with Potent Activity in Vitro and in Vivo” (J Med Chem, 2019)
# Active and inactive are the calls of the source. The rule behind the calls is not given here.
# Tests used:
# [1] = biological target: T1, Somatostatin receptor type 2 (Homo sapiens, UniProt P30874); test: Displacement of [125I]somatostatin from human SSTR2 expressed in CHO-K1 cell membranes after 240 mins
# How it was run: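 Membranes from CHO-K1 cells stably expressing human SSTR2, prepared in modified HEPES pH 7.4. Nonspecific binding was defined with 1 µM somatostatin. Bound ligand was measured by filtration, 3 washes and counting. Six test concentrations were run, top 10 nM, in five-fold dilutions.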
# [2] = system: NCI-H524; test: Cytotoxicity in human NCI-H524 cells pre-incubated for 2 hrs followed by compound wash out and subsequently incubated for 70 hrs by Cell Titer Glo assay; type: functional, cell-based
# How it was run: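 Cells were then spun, washed with fresh medium, resuspended and grown a further 70 h. Proliferation was read by CellTiter-Glo luminescence, and % inhibition calculated relative to vehicle. IC50 came from a four-parameter nonlinear fit.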
# [3] = biological target: T1, Somatostatin receptor type 2; test: Binding affinity to human SSTR2 expressed in CHO-K1 cells assessed as induction of SSTR2 internalization after 4 hrs by chemiluminescent assay; type: cell-based
# [4] = Half life of the compound in phosphate buffer at 1 mM in presence of GSH by LC-MS/MS analysis; type: physicochemical; details: phosphate buffer with GSH
# How it was run: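 Conjugate, added from a 1 mM methanol stock, was incubated in 5 mM GSH at 37 °C. Aliquots taken from 30 min to 6 h were quenched into N-ethyl maleimide in 1% ethanol, and remaining parent conjugate was measured by LC-MS/MS.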
# [5] = Half life in Beagle dog at 0.1 mg/kg, iv; type: ADME, organism-based, Canis lupus familiaris; details: in vivo
# [6] = Cmax in Beagle dog at 0.1 mg/kg, iv; type: ADME, organism-based, Canis lupus familiaris; set-up: dose 0.1 mg/kg, route intravenous; details: in vivo
# [7] = AUC (0 to 6 hrs) in Beagle dog at 0.1 mg/kg, iv; type: ADME, organism-based, Canis lupus familiaris; set-up: dose 0.1 mg/kg, time < 6 hr, route intravenous; details: in vivo
# [8] = Clearance in Beagle dog at 0.1 mg/kg, iv; type: ADME, organism-based, Canis lupus familiaris; details: in vivo
# [9] = system: NCI-H69; test: Antitumor activity against human NCI-H69 cells xenografted in CrTac:NCr-Foxn1nu mouse assessed as tumor regression at 2 mg/kg, iv measured up to 40 days; type: functional
# How it was run: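 Female athymic nude mice were implanted subcutaneously in the right flank with 2.5 × 10^6 NCI-H69 cells (RPMI 1640/10% FBS culture) in media:Matrigel (1:1). At 150-250 mm3, mice were randomized into groups of 10. Compound in 10% propylene glycol in 5 mM citrate buffer (pH=4) was given by tail-vein i.v. injection on indicated days. Tumor volume was measured by calipers as (w2 × l)/2, reported as mean ± SEM.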
# [10] = Toxicity in CrTac:NCr-Foxn1nu mouse xenografted with human NCI-H69 cells assessed as body weight loss at 2 mg/kg, iv measured up to 40 days; type: organism-based; details: in vivo, 960 h
# [11] = system: NCI-H524; test: Cytotoxicity in human NCI-H524 cells pre-incubated for 2 hrs in presence of 100 uM octreotide followed by compound wash out and subsequently incubated for 70 hrs by Cell Titer Glo assay; type: functional, cell-based
# How it was run: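 Octreotide receptor-blockade variant: NCI-H524 cells (5,000/well) were pretreated with octreotide acetate for 30 min, then given compound for 2 h in a ten-point three-fold series.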
# [12] = biological target: Somatostatin receptor type 1 (Homo sapiens, UniProt P30872); test: Displacement of [125I]somatostatin from human SSTR1 expressed in CHO-K1 cell membranes after 120 mins
# Somatostatin receptor type 1, sequence (P30872 whole entry): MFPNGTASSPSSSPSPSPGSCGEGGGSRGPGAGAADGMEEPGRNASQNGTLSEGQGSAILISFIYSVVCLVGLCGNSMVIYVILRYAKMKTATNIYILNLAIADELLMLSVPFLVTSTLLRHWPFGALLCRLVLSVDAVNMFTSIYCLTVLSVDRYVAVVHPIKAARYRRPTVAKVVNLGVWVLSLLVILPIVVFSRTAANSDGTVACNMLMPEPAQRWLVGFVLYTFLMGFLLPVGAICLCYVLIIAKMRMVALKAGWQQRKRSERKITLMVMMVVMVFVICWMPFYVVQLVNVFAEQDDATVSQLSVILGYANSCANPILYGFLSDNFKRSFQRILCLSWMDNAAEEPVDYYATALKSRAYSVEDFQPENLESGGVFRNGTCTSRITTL
# [13] = biological target: Somatostatin receptor type 3 (Homo sapiens, UniProt P32745); test: Displacement of [125I]somatostatin from human SSTR3 expressed in CHO-K1 cell membranes after 120 mins
# Somatostatin receptor type 3, sequence (P32745 whole entry): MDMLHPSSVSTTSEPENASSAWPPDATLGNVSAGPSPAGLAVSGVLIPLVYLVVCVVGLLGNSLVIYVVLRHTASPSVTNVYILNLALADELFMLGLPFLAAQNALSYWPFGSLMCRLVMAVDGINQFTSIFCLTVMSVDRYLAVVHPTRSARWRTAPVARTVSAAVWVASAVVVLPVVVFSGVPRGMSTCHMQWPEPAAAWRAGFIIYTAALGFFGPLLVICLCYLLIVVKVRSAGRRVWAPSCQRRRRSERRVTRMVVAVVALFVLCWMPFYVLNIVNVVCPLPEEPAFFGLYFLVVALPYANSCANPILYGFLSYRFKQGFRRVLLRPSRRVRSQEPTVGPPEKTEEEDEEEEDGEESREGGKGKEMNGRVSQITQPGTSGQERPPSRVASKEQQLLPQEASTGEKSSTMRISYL
# [14] = biological target: Somatostatin receptor type 4 (Homo sapiens, UniProt P31391); test: Displacement of [125I]somatostatin from human SSTR4 expressed in CHO-K1 cell membranes after 120 mins
# Somatostatin receptor type 4, sequence (P31391 whole entry): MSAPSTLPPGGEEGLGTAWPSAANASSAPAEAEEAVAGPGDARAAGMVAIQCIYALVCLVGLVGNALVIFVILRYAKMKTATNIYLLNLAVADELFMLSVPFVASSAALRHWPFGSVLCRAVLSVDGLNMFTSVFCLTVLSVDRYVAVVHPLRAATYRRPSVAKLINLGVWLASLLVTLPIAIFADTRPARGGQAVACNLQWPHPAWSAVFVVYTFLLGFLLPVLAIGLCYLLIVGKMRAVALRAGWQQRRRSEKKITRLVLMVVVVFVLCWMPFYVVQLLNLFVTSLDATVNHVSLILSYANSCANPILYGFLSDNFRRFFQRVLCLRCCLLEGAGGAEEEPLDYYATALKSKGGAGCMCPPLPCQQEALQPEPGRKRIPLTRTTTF
# [15] = biological target: T2, Somatostatin receptor type 5 (Homo sapiens, UniProt P35346); test: Displacement of [125I]somatostatin from human SSTR5 expressed in CHO-K1 cell membranes after 120 mins
# T2 sequence (P35346 whole entry): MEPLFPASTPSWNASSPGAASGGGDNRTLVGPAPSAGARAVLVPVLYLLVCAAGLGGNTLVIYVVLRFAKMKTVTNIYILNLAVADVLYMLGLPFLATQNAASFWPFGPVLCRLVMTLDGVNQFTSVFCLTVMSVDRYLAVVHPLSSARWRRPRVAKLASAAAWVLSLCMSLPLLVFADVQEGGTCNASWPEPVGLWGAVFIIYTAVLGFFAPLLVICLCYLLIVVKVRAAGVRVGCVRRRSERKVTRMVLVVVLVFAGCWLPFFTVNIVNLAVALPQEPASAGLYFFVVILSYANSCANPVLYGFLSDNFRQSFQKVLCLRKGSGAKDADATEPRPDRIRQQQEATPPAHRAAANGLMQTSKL
# [16] = Apparent permeability from apical to basolateral side in human Caco2 cells; type: ADME, cell-based; details: Caco-2
# [17] = Antitumor activity against human HCC33 cells xenografted in CrTac:NCr-Foxn1nu mouse assessed as tumor regression at 1 mg/kg, iv measured up to 16 days; type: functional
# How it was run: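 Female athymic nude mice received subcutaneous right-flank implants in media:Matrigel (1:1): 2.5 × 10^6 HCC-33 cells (RPMI 1640/10% FBS) or 1 x 10^7 IMR-32 cells (EMEM/10% FBS). At 150-250 mm3, mice were randomized into groups of 10. Dosing was tail-vein i.v. on indicated days in 0.1% Solutol HS 15/5% mannitol/WFI. Caliper volume was (w2 × l)/2, reported as group mean ± SEM.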
# [18] = system: IMR-32; test: Antitumor activity against human IMR32 cells xenografted in CrTac:NCr-Foxn1nu mouse assessed as tumor regression at […], iv measured up to 20 days; type: functional
# [19] = Drug uptake in tumor of CrTac:NCr-Foxn1nu mouse xenografted with human NCI-H69 cells assessed as DM1 level at 1 mg/kg, iv measured after 24 hrs by LC-MS/MS analysis relative to DM1 alone; type: ADME, organism-based, Neoplasm; details: in vivo
# How it was run: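 NCI-H69 subcutaneous tumors of 250-600 mm3 in nude mice, groups of 3, dosed i.v. Free DM1 was given in 10% propylene glycol/WFI, conjugates in 10% propylene glycol/5 mM citrate pH 4. Tumors were excised at 24 h and homogenized 1:4 (w/v) in 0.1 M ammonium bicarbonate pH 8.0. Homogenate was reduced with TCEP in acetonitrile (15 min, 37 °C), capped with 0.2 M NEM (15 min, 37 °C), and DM1-NEM quantified by LC-MS/MS against standards in blank tumor homogenate. Values were normalized to DM1 dose.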
# [20] = system: NCI-H69; test: Antitumor activity against human NCI-H69 cells xenografted in CrTac:NCr-Foxn1nu mouse assessed as tumor regression at 1.3 mg/kg, iv measured up to 40 days; type: functional, organism-based
# How it was run: (§1)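 Female athymic nude mice were implanted subcutaneously in the right flank with 2.5 × 10^6 NCI-H69 cells in medium/Matrigel 1:1. At 150-250 mm3, animals were randomized into groups of 10. Dosing was by tail-vein injection in 10% propylene glycol in 5 mM citrate pH 4 on the indicated days. Caliper volumes were calculated as (w2 × l)/2 and reported as mean ± SEM.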
# [21] = biological target: T1, Somatostatin receptor type 2; test: Agonist activity at SSTR2 (unknown origin) assessed as effect on calcium flux incubated for 180 secs by FLIPR assay; type: functional
# [22] = biological target: T1, Somatostatin receptor type 2; test: Antagonist activity at SSTR2 (unknown origin) assessed as effect on agonist-induced calcium flux incubated for 180 secs by FLIPR assay; type: functional
# [23] = biological target: T2, Somatostatin receptor type 5; test: Agonist activity at SSTR5 (unknown origin) assessed as effect on calcium flux incubated for 180 secs by FLIPR assay; type: functional
# [24] = biological target: T2, Somatostatin receptor type 5; test: Antagonist activity at SSTR5 (unknown origin) assessed as effect on agonist-induced calcium flux incubated for 180 secs by FLIPR assay; type: functional
# [25] = system: NCI-H69; test: Antitumor activity against human NCI-H69 cells xenografted in CrTac:NCr-Foxn1nu mouse assessed as tumor regression at 0.7 mg/kg, iv measured up to 20 days; type: functional, organism-based; how it was run: as §1
# T1 sequence (P30874 whole entry): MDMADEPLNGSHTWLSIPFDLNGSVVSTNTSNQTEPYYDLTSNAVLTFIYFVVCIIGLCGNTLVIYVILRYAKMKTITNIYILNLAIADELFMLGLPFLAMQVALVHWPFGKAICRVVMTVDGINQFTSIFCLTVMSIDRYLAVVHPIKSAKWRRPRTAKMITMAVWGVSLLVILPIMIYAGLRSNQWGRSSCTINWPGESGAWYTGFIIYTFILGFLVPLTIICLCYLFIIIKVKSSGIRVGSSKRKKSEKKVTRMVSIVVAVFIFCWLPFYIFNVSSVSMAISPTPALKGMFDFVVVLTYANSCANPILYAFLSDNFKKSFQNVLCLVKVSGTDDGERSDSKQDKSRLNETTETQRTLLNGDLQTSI
SMILES,Ki [1],IC50 [2],EC50 [3],half-life at 1000 µM [4],half-life [5],Cmax [6],AUC(0-t) at 6 h [7],clearance [8],Activity [9],Activity [10],IC50 [11],Drug uptake [19],other results
COc1cc2cc(c1Cl)N(C)C(=O)C[C@H](OC(=O)[C@H](C)N(C)C(=O)CCSSC[C@H](NC(=O)[C@@H]1CSSC[C@H](NC(=O)[C@H](N)Cc3ccccc3)C(=O)N[C@@H](Cc3ccc(O)cc3)C(=O)N[C@H](Cc3c[nH]c4ccccc34)C(=O)N[C@@H](CCCCN)C(=O)N[C@@H]([C@@H](C)O)C(=O)N1)C(N)=O)[C@@]1(C)O[C@H]1[C@H](C)[C@@H]1C[C@@](O)(NC(=O)O1)[C@H](OC)/C=C/C=C(\C)C2,0.022 nM,10 nM,1 nM,0.167 h,2.33 h,708 nM,0.47 µM·h,1.66 mL/min/kg,100%,Non-Toxic,910 nM,Active,Kd [12]: 310 nM; Kd [13]: 19.8 nM; Kd [14]: 5480 nM; Kd [15]: 9.6 nM; Papp A→B [16]: 0.018 ×10⁻⁶ cm/s; Activity [17]: 100%; Activity [18]: 100%; Activity [20]: Active; Activity [21]: Active; Activity [22]: Active; Activity [23]: Active; Activity [24]: Active
COc1cc2cc(c1Cl)N(C)C(=O)C[C@H](OC(=O)[C@H](C)N(C)C(=O)CCSSC[C@H](NC(=O)[C@@H]1CSSC[C@H](NC(=O)[C@H](N)Cc3ccccc3)C(=O)N[C@@H](Cc3ccc(O)cc3)C(=O)N[C@H](Cc3c[nH]c4ccccc34)C(=O)N[C@@H](CCCCNC(=O)NCCCCCCN)C(=O)N[C@@H]([C@@H](C)O)C(=O)N1)C(N)=O)[C@@]1(C)O[C@H]1[C@H](C)[C@@H]1C[C@@](O)(NC(=O)O1)[C@H](OC)/C=C/C=C(\C)C2,3350 nM,581 nM,–,–,–,–,–,–,–,–,644 nM,–,Activity [25]: inactive
CO[C@H]1C(=O)[C@]2(C)[C@@H](OC)C[C@H]3OC[C@@]3(OC(C)=O)[C@H]2[C@H](OC(=O)c2ccccc2)[C@]2(O)C[C@H](OC(=O)[C@H](OC(=O)OCCSSC[C@H](NC(=O)[C@@H]3CSSC[C@H](NC(=O)[C@H](N)Cc4ccccc4)C(=O)N[C@@H](Cc4ccc(O)cc4)C(=O)N[C@H](Cc4c[nH]c5ccccc45)C(=O)N[C@@H](CCCCN)C(=O)N[C@@H]([C@@H](C)O)C(=O)N3)C(N)=O)[C@@H](NC(=O)OC(C)(C)C)c3ccccc3)C(C)=C1C2(C)C,0.97 nM,7 nM,11 nM,–,–,–,–,–,–,–,14 nM,–,–
COc1cc2cc(c1Cl)N(C)C(=O)C[C@H](OC(=O)[C@H](C)N(C)C(=O)CCSSC(C)(C)[C@H](NC(=O)[C@@H]1CSSC[C@H](NC(=O)[C@H](N)Cc3ccccc3)C(=O)N[C@@H](Cc3ccc(O)cc3)C(=O)N[C@H](Cc3c[nH]c4ccccc34)C(=O)N[C@@H](CCCCN)C(=O)N[C@@H]([C@@H](C)O)C(=O)N1)C(N)=O)[C@@]1(C)O[C@H]1[C@H](C)[C@@H]1C[C@@](O)(NC(=O)O1)[C@H](OC)/C=C/C=C(\C)C2,0.015 nM,8 nM,–,0.947 h,1.38 h,867 nM,0.769 µM·h,1.09 mL/min/kg,100%,Non-Toxic,1040 nM,–,–
COc1cc2cc(c1Cl)N(C)C(=O)C[C@H](OC(=O)[C@H](C)N(C)C(=O)CCSSCCCN[C@H](Cc1ccccc1)C(=O)N[C@H]1CSSC[C@@H](C(=O)N[C@@H](Cc3c[nH]c4ccccc34)C(N)=O)NC(=O)[C@H](C(C)C)NC(=O)[C@H](CCCCN)NC(=O)[C@@H](Cc3c[nH]c4ccccc34)NC(=O)[C@H](Cc3ccc(O)cc3)NC1=O)[C@@]1(C)O[C@H]1[C@H](C)[C@@H]1C[C@@](O)(NC(=O)O1)[C@H](OC)/C=C/C=C(\C)C2,0.19 nM,22 nM,–,–,–,–,–,–,–,–,115 nM,Active,–
